Assay results as given in ChEMBL document CHEMBL2062483, “Design of Bcl-2 and Bcl-xL inhibitors with subnanomolar binding affinities based upon a new scaffold” (J Med Chem, 2012).

Test system: not listed separately
Assay: Growth inhibition of human NCI-H146 cells after 4 days by WST8 assay
Format: functional, cell-based
Settings: NCI-H146, 96 h

Row | SMILES | IC50 [nM]
1 | CCOC(=O)c1c(-c2cccc(N3CCN(c4ccc(NS(=O)(=O)c5ccc(N[C@H](CCN(C)C)CSc6ccccc6)c([N+](=O)[O-])c5)cc4)CC3)c2)c(-c2ccc(Cl)cc2)cn1C | 4900
2 | CNC(=O)c1c(-c2cccc(N3CCN(c4ccc(NS(=O)(=O)c5ccc(N[C@H](CCN(C)C)CSc6ccccc6)c([N+](=O)[O-])c5)cc4)CC3)c2)c(-c2ccc(Cl)cc2)cn1C | 400
3 | CN(C)CC[C@H](CSc1ccccc1)Nc1ccc(S(=O)(=O)NC(=O)c2ccc(C#Cc3cccc(-c4c(-c5ccc(Cl)cc5)cn(CC[C@H](O)CO)c4C(=O)NCCCN4CCN(C)CC4)c3)cc2)cc1[N+](=O)[O-] | > 10000
4 | CN(C)CC[C@H](CSc1ccccc1)Nc1ccc(S(=O)(=O)NC(=O)c2ccc(N3CCN(c4cccc(-c5c(-c6ccc(Cl)cc6)cn(CC[C@H](O)CO)c5C(=O)NCCCN5CCN(C)CC5)c4)CC3)cc2)cc1[N+](=O)[O-] | > 10000
5 | CN(C)CC[C@H](CSc1ccccc1)Nc1ccc(S(=O)(=O)Nc2ccc(NCCNc3cccc(-c4c(-c5ccc(Cl)cc5)cn(CC[C@H](O)CO)c4C(=O)NCCCN4CCN(C)CC4)c3)cc2)cc1[N+](=O)[O-] | > 10000

Biological target: Apoptosis regulator Bcl-2 (Homo sapiens, UniProt P10415)
Sequence (P10415 whole entry): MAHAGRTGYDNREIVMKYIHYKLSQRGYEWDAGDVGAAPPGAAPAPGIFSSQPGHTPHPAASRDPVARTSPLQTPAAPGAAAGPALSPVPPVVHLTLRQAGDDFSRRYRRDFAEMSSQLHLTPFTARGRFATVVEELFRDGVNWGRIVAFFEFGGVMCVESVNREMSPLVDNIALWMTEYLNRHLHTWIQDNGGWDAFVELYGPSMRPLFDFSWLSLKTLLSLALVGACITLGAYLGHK
Assay: Binding affinity to N-terminus 6X His-tagged human Bcl2 expressed in Escherichia coli BL21 (DE3) cells after 2 hrs by fluorescence polarization assay
Settings: not given
Summary of the method: (§1)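 Competitive FP binding: serially diluted inhibitor in DMSO added to preincubated protein/fluorescent probe complex, 2 h at room temperature with gentle shaking. Final protein/probe: Bcl-2 1.5 nM/1 nM; Bcl-xL 10 nM/2 nM; Mcl-1 20 nM/2 nM. IC50 from nonlinear regression; Ki calculated from IC50, probe Kd and protein/probe concentrations.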

Row | SMILES | IC50 [nM] | Ki [nM]
6 | CCOC(=O)c1c(-c2cccc(N3CCN(c4ccc(NS(=O)(=O)c5ccc(N[C@H](CCN(C)C)CSc6ccccc6)c([N+](=O)[O-])c5)cc4)CC3)c2)c(-c2ccc(Cl)cc2)cn1C | 45.8 | 11.6
7 | CNC(=O)c1c(-c2cccc(N3CCN(c4ccc(NS(=O)(=O)c5ccc(N[C@H](CCN(C)C)CSc6ccccc6)c([N+](=O)[O-])c5)cc4)CC3)c2)c(-c2ccc(Cl)cc2)cn1C | 5.3 | 1.2
8 | CN(C)CC[C@H](CSc1ccccc1)Nc1ccc(S(=O)(=O)NC(=O)c2ccc(C#Cc3cccc(-c4c(-c5ccc(Cl)cc5)cn(CC[C@H](O)CO)c4C(=O)NCCCN4CCN(C)CC4)c3)cc2)cc1[N+](=O)[O-] | 1.9 | –
9 | CN(C)CC[C@H](CSc1ccccc1)Nc1ccc(S(=O)(=O)NC(=O)c2ccc(N3CCN(c4cccc(-c5c(-c6ccc(Cl)cc6)cn(CC[C@H](O)CO)c5C(=O)NCCCN5CCN(C)CC5)c4)CC3)cc2)cc1[N+](=O)[O-] | 8.7 | 2
10 | CN(C)CC[C@H](CSc1ccccc1)Nc1ccc(S(=O)(=O)Nc2ccc(NCCNc3cccc(-c4c(-c5ccc(Cl)cc5)cn(CC[C@H](O)CO)c4C(=O)NCCCN4CCN(C)CC4)c3)cc2)cc1[N+](=O)[O-] | 60.6 | 15.4

Test system: NCI-H1417
Assay: Growth inhibition of human NCI-H1417 cells after 4 days by WST8 assay
Format: functional, cell-based
Settings: NCI-H1417, 96 h

Row | SMILES | IC50 [nM]
11 | CCOC(=O)c1c(-c2cccc(N3CCN(c4ccc(NS(=O)(=O)c5ccc(N[C@H](CCN(C)C)CSc6ccccc6)c([N+](=O)[O-])c5)cc4)CC3)c2)c(-c2ccc(Cl)cc2)cn1C | 7300
12 | CNC(=O)c1c(-c2cccc(N3CCN(c4ccc(NS(=O)(=O)c5ccc(N[C@H](CCN(C)C)CSc6ccccc6)c([N+](=O)[O-])c5)cc4)CC3)c2)c(-c2ccc(Cl)cc2)cn1C | 650
13 | CN(C)CC[C@H](CSc1ccccc1)Nc1ccc(S(=O)(=O)NC(=O)c2ccc(C#Cc3cccc(-c4c(-c5ccc(Cl)cc5)cn(CC[C@H](O)CO)c4C(=O)NCCCN4CCN(C)CC4)c3)cc2)cc1[N+](=O)[O-] | > 10000
14 | CN(C)CC[C@H](CSc1ccccc1)Nc1ccc(S(=O)(=O)NC(=O)c2ccc(N3CCN(c4cccc(-c5c(-c6ccc(Cl)cc6)cn(CC[C@H](O)CO)c5C(=O)NCCCN5CCN(C)CC5)c4)CC3)cc2)cc1[N+](=O)[O-] | > 10000
15 | CN(C)CC[C@H](CSc1ccccc1)Nc1ccc(S(=O)(=O)Nc2ccc(NCCNc3cccc(-c4c(-c5ccc(Cl)cc5)cn(CC[C@H](O)CO)c4C(=O)NCCCN4CCN(C)CC4)c3)cc2)cc1[N+](=O)[O-] | > 10000

Biological target: Bcl-2-like protein 1 (Homo sapiens, UniProt Q07817)
Sequence (Q07817 whole entry): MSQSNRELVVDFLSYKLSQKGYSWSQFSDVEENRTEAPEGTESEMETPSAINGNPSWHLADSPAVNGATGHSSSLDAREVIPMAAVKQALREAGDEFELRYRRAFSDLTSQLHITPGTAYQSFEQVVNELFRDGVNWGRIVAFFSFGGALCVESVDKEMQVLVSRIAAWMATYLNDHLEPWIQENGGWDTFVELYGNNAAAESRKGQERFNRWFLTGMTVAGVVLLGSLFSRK
Assay: Binding affinity to N-terminus 8X His-tagged human Bcl-xL expressed in Escherichia coli BL21 (DE3) cells after 2 hrs by fluorescence polarization assay
Settings: not given
Summary of the method: as §1

Row | SMILES | IC50 [nM] | Ki [nM]
16 | CCOC(=O)c1c(-c2cccc(N3CCN(c4ccc(NS(=O)(=O)c5ccc(N[C@H](CCN(C)C)CSc6ccccc6)c([N+](=O)[O-])c5)cc4)CC3)c2)c(-c2ccc(Cl)cc2)cn1C | 12.6 | 1.7
17 | CNC(=O)c1c(-c2cccc(N3CCN(c4ccc(NS(=O)(=O)c5ccc(N[C@H](CCN(C)C)CSc6ccccc6)c([N+](=O)[O-])c5)cc4)CC3)c2)c(-c2ccc(Cl)cc2)cn1C | 6.3 | < 1
18 | CN(C)CC[C@H](CSc1ccccc1)Nc1ccc(S(=O)(=O)NC(=O)c2ccc(C#Cc3cccc(-c4c(-c5ccc(Cl)cc5)cn(CC[C@H](O)CO)c4C(=O)NCCCN4CCN(C)CC4)c3)cc2)cc1[N+](=O)[O-] | 5.7 | < 1
19 | CN(C)CC[C@H](CSc1ccccc1)Nc1ccc(S(=O)(=O)NC(=O)c2ccc(N3CCN(c4cccc(-c5c(-c6ccc(Cl)cc6)cn(CC[C@H](O)CO)c5C(=O)NCCCN5CCN(C)CC5)c4)CC3)cc2)cc1[N+](=O)[O-] | 6.1 | < 1
20 | CN(C)CC[C@H](CSc1ccccc1)Nc1ccc(S(=O)(=O)Nc2ccc(NCCNc3cccc(-c4c(-c5ccc(Cl)cc5)cn(CC[C@H](O)CO)c4C(=O)NCCCN4CCN(C)CC4)c3)cc2)cc1[N+](=O)[O-] | 44.1 | 11.3

Biological target: Induced myeloid leukemia cell differentiation protein Mcl-1 (Homo sapiens, UniProt Q07820)
Sequence (Q07820 whole entry): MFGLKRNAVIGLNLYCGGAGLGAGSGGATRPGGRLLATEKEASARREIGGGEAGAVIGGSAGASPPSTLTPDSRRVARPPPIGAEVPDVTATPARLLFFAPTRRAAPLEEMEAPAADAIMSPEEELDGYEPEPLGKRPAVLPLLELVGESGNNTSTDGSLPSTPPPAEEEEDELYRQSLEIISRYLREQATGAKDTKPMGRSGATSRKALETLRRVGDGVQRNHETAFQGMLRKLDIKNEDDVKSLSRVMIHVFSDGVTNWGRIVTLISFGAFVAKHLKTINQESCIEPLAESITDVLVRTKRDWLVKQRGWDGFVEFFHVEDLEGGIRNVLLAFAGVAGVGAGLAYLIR
Assay: Binding affinity to N-terminus 8X His-tagged human Mcl1 expressed in Escherichia coli BL21 (DE3) cells after 2 hrs by fluorescence polarization assay
Settings: not given
Summary of the method: as §1

Row | SMILES | IC50 [nM]
21 | CCOC(=O)c1c(-c2cccc(N3CCN(c4ccc(NS(=O)(=O)c5ccc(N[C@H](CCN(C)C)CSc6ccccc6)c([N+](=O)[O-])c5)cc4)CC3)c2)c(-c2ccc(Cl)cc2)cn1C | > 2000
22 | CNC(=O)c1c(-c2cccc(N3CCN(c4ccc(NS(=O)(=O)c5ccc(N[C@H](CCN(C)C)CSc6ccccc6)c([N+](=O)[O-])c5)cc4)CC3)c2)c(-c2ccc(Cl)cc2)cn1C | > 2000
23 | CN(C)CC[C@H](CSc1ccccc1)Nc1ccc(S(=O)(=O)NC(=O)c2ccc(C#Cc3cccc(-c4c(-c5ccc(Cl)cc5)cn(CC[C@H](O)CO)c4C(=O)NCCCN4CCN(C)CC4)c3)cc2)cc1[N+](=O)[O-] | > 10000
24 | CN(C)CC[C@H](CSc1ccccc1)Nc1ccc(S(=O)(=O)NC(=O)c2ccc(N3CCN(c4cccc(-c5c(-c6ccc(Cl)cc6)cn(CC[C@H](O)CO)c5C(=O)NCCCN5CCN(C)CC5)c4)CC3)cc2)cc1[N+](=O)[O-] | > 10000
25 | CN(C)CC[C@H](CSc1ccccc1)Nc1ccc(S(=O)(=O)Nc2ccc(NCCNc3cccc(-c4c(-c5ccc(Cl)cc5)cn(CC[C@H](O)CO)c4C(=O)NCCCN4CCN(C)CC4)c3)cc2)cc1[N+](=O)[O-] | > 10000
